For test [1], the target named is T1, Cholecystokinin receptor type A (Cavia porcellus, UniProt Q63931).
T1 sequence (Q63931 whole entry): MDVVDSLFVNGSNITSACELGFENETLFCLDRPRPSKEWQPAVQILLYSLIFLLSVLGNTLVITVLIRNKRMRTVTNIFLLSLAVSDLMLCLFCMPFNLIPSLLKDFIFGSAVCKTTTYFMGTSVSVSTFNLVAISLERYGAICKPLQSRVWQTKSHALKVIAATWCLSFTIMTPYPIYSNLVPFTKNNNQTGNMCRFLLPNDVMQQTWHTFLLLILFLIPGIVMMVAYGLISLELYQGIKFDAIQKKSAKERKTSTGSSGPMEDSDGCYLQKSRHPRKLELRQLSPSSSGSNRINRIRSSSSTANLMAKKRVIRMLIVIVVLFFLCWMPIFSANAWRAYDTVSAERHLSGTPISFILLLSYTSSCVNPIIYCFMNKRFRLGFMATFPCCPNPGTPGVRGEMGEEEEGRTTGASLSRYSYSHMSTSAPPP
Briefly: Binding affinity against CCK-A receptor in guinea pig pancreatic membranes. It is filed as cell membranes. The method, boiled down: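 Ki from displacement of [3H]pCCK8 bound to guinea-pig pancreatic membranes (CCK-A receptor).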

Test [2] has as its target T2, Gastrin/cholecystokinin type B receptor (Rattus norvegicus, UniProt P30553).
T2 sequence (P30553 whole entry): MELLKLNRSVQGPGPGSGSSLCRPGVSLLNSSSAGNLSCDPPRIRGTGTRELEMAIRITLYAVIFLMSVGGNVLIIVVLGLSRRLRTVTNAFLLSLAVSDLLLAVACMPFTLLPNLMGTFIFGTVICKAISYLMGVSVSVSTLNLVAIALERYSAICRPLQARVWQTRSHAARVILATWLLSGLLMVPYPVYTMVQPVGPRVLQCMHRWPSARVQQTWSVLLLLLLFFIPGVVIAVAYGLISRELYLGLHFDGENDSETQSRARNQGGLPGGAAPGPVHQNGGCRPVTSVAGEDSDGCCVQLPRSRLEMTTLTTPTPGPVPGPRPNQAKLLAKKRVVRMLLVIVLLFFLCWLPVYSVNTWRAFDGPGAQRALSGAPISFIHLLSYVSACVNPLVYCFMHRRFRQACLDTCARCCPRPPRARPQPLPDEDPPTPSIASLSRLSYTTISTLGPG
The test is described as follows: Capacity to inhibit [3H]-p CCK 8 binding to membrane preparations of CHO cells transfected with the rat CCK-B receptor. Type of test: cell membranes. The method, boiled down:
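Ki from displacement of [3H]pCCK8 bound to membranes of CHO cells stably transfected with the rat CCK-B receptor.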

Test [3] has as its target T2, Gastrin/cholecystokinin type B receptor. Briefly: Inhibitory activity against CCK-B receptor.

`CC(Cc1c[nH]c2ccccc12)(NC(=O)OC1[C@H]2C[C@@H]3C[C@@H](C[C@H]1C3)C2)C(=O)N1CCC(C(=O)c2ccccc2)CC1` (stereo partly drawn): the Ki (usually the dissociation constant of the complex between target and ligand, obtained from inhibition or displacement) in test [1] was determined as 1700 nM; in test [2], 3400 nM.
With `C[C@](Cc1c[nH]c2ccccc12)(NC(=O)OC1C2CC3CC(C2)CC1C3)C(=O)N1CC[C@H](Oc2ccc(Cl)cc2Cl)C[C@H]1C(=O)O` (stereo partly drawn), in test [2], the inhibitory constant (Ki) was 791 nM.
In the case of `C[C@](Cc1c[nH]c2ccccc12)(NC(=O)OC1C2CC3CC(C2)CC1C3)C(=O)N1CC[C@H](Oc2ccc(Cl)cc2Cl)C[C@@H]1C(=O)O` (stereo partly drawn), the inhibition constant Ki in test [1] was 3720 nM; in test [2], 175 nM.
Compound `COC(=O)[C@H]1C[C@@H](Oc2ccc(Cl)cc2Cl)CCN1C(=O)[C@@](C)(Cc1c[nH]c2ccccc12)NC(=O)OC1C2CC3CC(C2)CC1C3` (stereo partly drawn) registered an inhibition constant (Ki) in test [2] of 1540 nM.
Take `C[C@](Cc1c[nH]c2ccccc12)(NC(=O)OC1C2CC3CC(C2)CC1C3)C(=O)N1C[C@H](OCc2ccccc2)C[C@@H]1C(=O)O` (stereo partly drawn): in test [2], the Ki is 24 nM.
Turning to `C[C@](Cc1c[nH]c2ccccc12)(NC(=O)OC1C2CC3CC(C2)CC1C3)C(=O)N(CCc1ccc(Cl)cc1)CC(=O)O` (stereo partly drawn), the Ki in test [1] came out at 1060 nM.
`C[C@](Cc1c[nH]c2ccccc12)(NC(=O)OC1C2CC3CC(C2)CC1C3)C(=O)N1C[C@H](Oc2ccc(Cl)cc2Cl)C[C@@H]1C(=O)O` (stereo partly drawn): the results for the Ki in test [1] and in test [2] were 751 nM and 15.3 nM, respectively. In addition, in test [3], the IC50 (usually the concentration needed to halve the response being measured) worked out at 37.4 nM.
`C[C@](Cc1c[nH]c2ccccc12)(NC(=O)OC1C2CC3CC(C2)CC1C3)C(=O)N1C[C@H](Oc2ccc(F)cc2F)C[C@@H]1C(=O)O` (stereo partly drawn) displayed a concentration for half-maximal inhibition (IC50) in test [3] of 389 nM. In test [2], this compound returned an inhibition constant (Ki) of 18.6 nM.
As for `C[C@](Cc1c[nH]c2ccccc12)(NC(=O)OC1C2CC3CC(C2)CC1C3)C(=O)N1CC[C@@H](Oc2ccc(Cl)cc2Cl)C[C@@H]1C(=O)O` (stereo partly drawn), in test [2], the inhibition constant (Ki) was found to be 789 nM.
For `C[C@@](Cc1c[nH]c2ccccc12)(NC(=O)OC1C2CC3CC(C2)CC1C3)C(=O)N1CC[C@H](Oc2ccc(Cl)cc2Cl)C[C@@H]1C(=O)O` (stereo partly drawn), the Ki in test [2] turned out to be 812 nM.
Consider `C[C@@](Cc1c[nH]c2ccccc12)(NC(=O)OC1C2CC3CC(C2)CC1C3)C(=O)N1CC[C@H](Oc2ccc(Cl)cc2Cl)C[C@H]1C(=O)O` (stereo partly drawn), for which the inhibitory constant (Ki) in test [1] stood at 1060 nM; in test [2], 1680 nM. In test [3], the IC50 came to 217 nM.
On to `C[C@](Cc1c[nH]c2ccccc12)(NC(=O)OC1C2CC3CC(C2)CC1C3)C(=O)N1CC[C@@H](Oc2ccc(Cl)cc2Cl)C[C@H]1C(=O)O` (stereo partly drawn), for which, in test [2], the Ki is 543 nM.
As to `C[C@](Cc1c[nH]c2ccccc12)(NC(=O)OC1C2CC3CC(C2)CC1C3)C(=O)N1C[C@H](Oc2ccc([N+](=O)[O-])cc2)C[C@@H]1C(=O)O` (stereo partly drawn), the concentration for half-maximal inhibition (IC50) in test [3] was found to be 507 nM. In test [2], this compound gave a Ki of 32.7 nM.
Turning to `C[C@@](Cc1c[nH]c2ccccc12)(NC(=O)OC1C2CC3CC(C2)CC1C3)C(=O)N1CC[C@@H](Oc2ccc(Cl)cc2Cl)C[C@H]1C(=O)O` (stereo partly drawn), the Ki in test [2] came to 896 nM.
Same read-out and setting: then `CC(Cc1c[nH]c2ccccc12)(NC(=O)OC1C2CC3CC(C2)CC1C3)C(=O)N1CC[C@@H](Oc2ccc(Cl)cc2Cl)C[C@@H]1C(=O)O` (single isomer, unassigned), with 1040 nM.

For the origin of these results see ChEMBL document CHEMBL1130826, “Novel constrained CCK-B dipeptoid antagonists derived from pipecolic acid” (Bioorg Med Chem Lett, 1998).
